Data taken from ChEMBL document CHEMBL1132715, “Comparative molecular field analysis of hydantoin binding to the neuronal voltage-dependent sodium channel” (J Med Chem, 1999).

What was measured:
[1] = biological target: Sodium channel alpha subunits; brain (Types I, II, III) (Rattus norvegicus, UniProt P04775+P04774+P08104); assay: In vitro inhibition of Voltage-gated sodium channel by the displacement of [3H]batrachotoxin A 20-alpha-benzoate in rat brain cerebral cortex synaptoneurosomes; type: tissue-based
How it was run: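 Rat cerebral cortex gray matter synaptoneurosomes (~1 mg protein), washed in HEPES/choline chloride buffer pH 7.4 and stored at –70 °C. […] Filtration read-out; nonspecific binding taken with 300 μM veratridine. Points run in triplicate; IC50 by Probit analysis, using only 10–90% inhibition.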

[2] = Partition coefficient (logP); type: physicochemical; conditions: octanol/water

| Compound | IC50 [1] [µM] | logP ([2]; read-out: logP) | logP [2] |
| --- | --- | --- | --- |
| CCCCCCCC(O)(C(N)=O)c1ccccc1 (stereo unspecified) | 9 | 3.7 |  |
| O=C1NC(=O)C2(CCCc3ccccc32)N1 (stereo unspecified) |  | 1.46 |  |
| O=C1NC(=O)C2(CCc3ccccc32)N1 (stereo unspecified) |  | 0.96 |  |
| CCCCCCC1(c2ccccc2)NC(=O)NC1=O (stereo unspecified) | 13 | 3.4 |  |
| O=C1NC(=O)C2(CCCCCc3ccccc32)N1 (stereo unspecified) |  | 2.46 |  |
| CC12C(=O)NC(=O)N1CCc1ccccc12 (stereo unspecified) |  | 1.52 |  |
| CCN1C(=O)NC(=O)C1(C)c1ccccc1 (stereo unspecified) |  | 2.02 |  |
| CCCCCCCCCC1(c2ccccc2)NC(=O)NC1=O (stereo unspecified) | 5 | 4.96 |  |
| CCCCC1(c2ccc(C)cc2)NC(=O)NC1=O (stereo unspecified) |  | 2.96 |  |
| O=C1NC(=O)C(c2ccccc2)(C2CCCCC2)N1 (stereo unspecified) | 58 | 2.96 |  |
| O=C1NC(=O)C2(CCCCc3ccccc32)N1 (stereo unspecified) |  | 1.96 |  |
| CCCCC1(c2cccc(C)c2)NC(=O)NC1=O (stereo unspecified) |  | 2.96 |  |
| CCCCCCCC1(c2ccccc2)NC(=O)NC1=O (stereo unspecified) | 5 | 3.96 |  |
| CCCCC1(c2ccccc2C)NC(=O)NC1=O (stereo in doubt; 14a) |  | 2.96 |  |
| CCCCC1(c2ccccc2C)NC(=O)NC1=O (stereo in doubt; 14b) |  |  | 2.96 |
| NC(=O)N1c2ccccc2C=Cc2ccccc21 [CARBAMAZEPINE] |  | 2.13 |  |
